Activity calls are given as the source filed them. The rule behind the calls is not given here. Peptide text beside a SMILES is read from it.
Legend:
[1] = molecular target: T1, Tyrosinase (Agaricus bisporus) (UniProt O42713); test: Inhibition of mushroom tyrosinase using L-DOPA as substrate at 2.5 mM preincubated for 10 to 15 mins prior to substrate addition by spectrophotometry
T1 sequence (whole entry): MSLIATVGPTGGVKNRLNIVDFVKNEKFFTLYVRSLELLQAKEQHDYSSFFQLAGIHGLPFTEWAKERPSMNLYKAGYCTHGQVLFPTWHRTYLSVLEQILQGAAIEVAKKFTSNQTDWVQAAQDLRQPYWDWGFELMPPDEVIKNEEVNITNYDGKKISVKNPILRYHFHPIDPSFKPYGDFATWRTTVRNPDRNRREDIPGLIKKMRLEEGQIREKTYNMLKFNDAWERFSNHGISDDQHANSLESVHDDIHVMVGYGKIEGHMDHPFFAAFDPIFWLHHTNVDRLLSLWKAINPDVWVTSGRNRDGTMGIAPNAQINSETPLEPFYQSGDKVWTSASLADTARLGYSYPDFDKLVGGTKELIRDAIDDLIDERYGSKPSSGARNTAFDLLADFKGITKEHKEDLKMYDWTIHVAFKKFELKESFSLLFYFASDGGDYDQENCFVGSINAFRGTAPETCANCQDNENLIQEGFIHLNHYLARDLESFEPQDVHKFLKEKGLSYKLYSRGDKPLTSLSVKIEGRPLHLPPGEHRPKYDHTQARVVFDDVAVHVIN
Procedure, shortened: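 Mushroom tyrosinase (625 U/mL solution) pre-incubated with sample in phosphate-buffered saline for 10–15 min at 25 °C. Reaction started with 0.03% L-DOPA, and dopachrome formation read at 475 nm. Result given as percent inhibition; triplicate, mean ± SD.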

HDF [2] = test: Induction of collagen synthesis in HDF at 0.5 mM after 24 hrs by EIA; format: functional; conditions: Homo sapiens
Procedure, shortened: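 HDFs seeded at 5 × 10^4 cells and grown 24 h in DMEM with 10% FBS. Medium then switched to serum-free medium containing sample (0.5 mM) for 24 h. Type I procollagen in the supernatant measured by enzyme immunoassay kit; triplicate, mean ± SD.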

[3] = Inhibition of UV light-induced MMP-1 protein expression in HDF after 72 hrs UV light irradiation by ELISA; format: functional, Homo sapiens; conditions: for inhibition: Homo sapiens
Procedure, shortened: (§1)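 HDFs washed twice with PBS, then exposed to UVA at 6.3 J/cm2. MMP-1 protein in culture medium measured by ELISA 72 h after irradiation: anti-MMP-1 monoclonal 60 min at 37 °C, alkaline phosphatase-conjugated anti-mouse IgG 30 min, OD405. IC50 taken as the dose that lowers UV-induced MMP-1 by 50%; triplicate, mean ± SD.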

[4] = molecular target: T2, Tyrosinase (Mus musculus) (UniProt P11344); test: Inhibition of tyrosinase in mouse B16F10 cells assessed as inhibition of melanin synthesis at 0.25 mM after 72 hrs by spectrophotometry relative to control; format: cell-based; conditions: B16-F10
T2 sequence (whole entry): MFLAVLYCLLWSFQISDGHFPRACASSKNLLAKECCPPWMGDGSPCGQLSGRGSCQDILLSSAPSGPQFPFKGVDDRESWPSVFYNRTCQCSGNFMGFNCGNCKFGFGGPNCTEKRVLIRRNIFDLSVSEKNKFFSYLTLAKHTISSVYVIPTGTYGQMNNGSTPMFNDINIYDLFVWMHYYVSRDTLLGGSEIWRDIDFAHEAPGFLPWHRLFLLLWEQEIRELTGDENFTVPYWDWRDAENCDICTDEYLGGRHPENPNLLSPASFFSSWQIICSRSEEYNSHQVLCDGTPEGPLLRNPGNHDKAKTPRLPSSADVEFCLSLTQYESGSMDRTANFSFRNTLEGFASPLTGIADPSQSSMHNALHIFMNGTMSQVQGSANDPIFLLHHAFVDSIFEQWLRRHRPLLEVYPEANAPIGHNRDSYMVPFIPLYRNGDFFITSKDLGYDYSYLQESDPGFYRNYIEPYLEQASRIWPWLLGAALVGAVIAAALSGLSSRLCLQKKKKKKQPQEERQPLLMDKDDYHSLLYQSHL
Procedure, shortened: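 B16F10 cells grown with α-MSH were treated with samples for 72 h, then counted, washed and pelleted. Pellets solubilized in 1 N NaOH plus phosphate buffer pH 6.8 containing 1% Triton X-100 and 2 mM PMSF. Melanin read at 405 nm against a synthetic melanin standard curve and expressed as percent of control; triplicate, mean ± SD.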

[5] = Induction of HDF proliferation at 0.5 mM after 48 hrs by MTT assay relative to control; format: functional, Homo sapiens
Procedure, shortened: (§2)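 Human dermal fibroblasts grown in DMEM with 10% FBS and 1% penicillin-streptomycin at 37 °C under 5% CO2. Treated 48 h at 0.5, 2.5 and 5 mM. MTT ([…]) added for 3 h at 37 °C, then absorbance read at 570 nm. Result expressed as percent viable cells versus untreated control; triplicate, mean ± SD.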

[6] = Cytotoxicity against mouse B16F10 cells assessed as cell viability after 48 hrs by MTT assay; format: cell-based, B16-F10; conditions: read-out: MNCC
Procedure, shortened: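 B16F10 mouse melanoma cells grown in DMEM with 10% FBS, 1% penicillin-streptomycin and […] at 37 °C under 5% CO2. Exposed to samples 48 h at 37 °C, then MTT added for 3 h with A570 read-out. Reported value is the highest tested dose that caused no loss of viability.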

[7] = Solubility of the compound in water; format: physicochemical
[8] = Inhibition of UV light-induced MMP-1 protein expression in HDF at 0.5 mM after 72 hrs UV light irradiation by ELISA; format: functional; conditions: Homo sapiens; procedure, shortened: as §1
[9] = Cytotoxicity against HDF at 0.5 to 5 mM after 48 hrs by MTT assay; conditions: human, 5000 µM; procedure, shortened: as §2
HDF [10] = test: Induction of HDF proliferation at 0.1 mM after 48 hrs by MTT assay relative to control; format: functional; conditions: Homo sapiens
[11] = Induction of HDF proliferation at 5 mM after 48 hrs by MTT assay relative to control; format: functional, Homo sapiens; procedure, shortened: as §2

Row | Molecule | inhibition [1] | Activity (HDF [2]) | IC50 [3] [µM] | inhibition [3] | inhibition [4] [%] | Activity [5] [%] | MNTC at 48 h [6] [mM] | solubility [7] [mg/mL] | inhibition [8] [%] | Activity [9] | Activity (HDF [10]) | Activity [11] [%]
1 | C[C@@H](O)[C@H](NC(=O)[C@H](CCCCN)NC(=O)CCCC[C@@H]1CCSS1)C(=O)N[C@H](C(=O)N[C@@H](CCCCN)C(=O)N[C@@H](CO)C(=O)O)[C@@H](C)O (HELM PEPTIDE1{[O=C(CCCC[C@@H]1CCSS1)[*:2]].K.T.T.K.S}$$$$V2.0) | 60.2% | Active | 500 | Dose-dependent effect | 46.1 | 24.5 | 1 | > 100 | 49.5 |  |  | 
2 | O=C(O)CCCCC1CCSS1 (stereo not drawn) [LIPOIC ACID, ALPHA] | Active |  |  |  |  |  | 0.1 |  |  | Toxic | inactive | 
3 | H-KTTKS-OH | Active | Active |  | Dose-dependent effect | 7.5 |  | 5 |  |  |  |  | 13.4

From ChEMBL document CHEMBL2434946, “Synthesis of lipoic acid-peptide conjugates and their effect on collagen and melanogenesis” (Eur J Med Chem, 2013)
